# Bioassay records deposited in PubChem by Johns Hopkins Ion Channel Center.
# The list is not random: actives were taken first. Their share in the collection is about 3.5%.
# RGS4 act = RGS4 potentiation or activation; HEK293 M3R/inducible RGS4, carbachol calcium flux Fluo4; active compounds read low; B-score at 10 µM; hit rate 0.92% among 310,000; AID 463111;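 active = B-score of the integrated calcium signal more than 4 SD below the library mean, with starting fluorescence not abnormally high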;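 also: negative B-score means reduced calcium response which marks RGS4 activation or potentiation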
#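 Detection: kinetic calcium fluorescence imaging with Fluo4-AM dye, 2 µM / Material: HEK293 cells with stable M3R and inducible RGS4 / Schedule: recording 10 s baseline at 1 Hz, 100 s post-agonist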
# MrgX1 antag = human MrgX1 receptor antagonism, primary screen | Q96LB2 | MRGX1-HEK293 calcium flux, Fluo-4, BAM8-22 antagonism; active compounds read low | B-score at 10 µM | hit rate 1.3% among 310,000 | AID 588676;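 active = calcium-response B-score plate-corrected more than 3 library SD below zero, starting fluorescence within 5 deviations, no agonist response on first addition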;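 also: peak minus trough fluorescence over baseline after final BAM8-22 challenge near maximal dose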
# Target sequence (Q96LB2 whole entry, looked up): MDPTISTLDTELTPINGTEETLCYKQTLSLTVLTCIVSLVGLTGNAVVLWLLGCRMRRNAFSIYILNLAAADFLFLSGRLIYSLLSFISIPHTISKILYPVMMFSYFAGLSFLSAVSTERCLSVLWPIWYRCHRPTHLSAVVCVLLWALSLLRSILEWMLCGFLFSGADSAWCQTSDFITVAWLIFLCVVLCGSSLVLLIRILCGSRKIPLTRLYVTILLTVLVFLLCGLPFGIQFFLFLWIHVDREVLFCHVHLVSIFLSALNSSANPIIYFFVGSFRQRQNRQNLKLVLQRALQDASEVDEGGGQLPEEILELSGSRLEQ
# RGS4 inh = inhibitors of human RGS4; HEK293 M3R/RGS4 inducible, Fluo-4 calcium flux; active compounds read high; triggered by carbachol at its EC20; B-score at 10 µM; hit rate 0.45% among 310,000;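 active = B-score, a plate-corrected calcium signal, over three deviations above library mean, with baseline fluorescence within five deviations of library mean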;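 also: RGS4 expression induced by doxycycline in cells with stable M3 receptor; B-score is computed from the integrated fluorescence ratio over baseline after carbachol; higher B-score means a larger calcium signal and so more RGS4 inhibition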
# Target sequence (P49798 whole entry, looked up): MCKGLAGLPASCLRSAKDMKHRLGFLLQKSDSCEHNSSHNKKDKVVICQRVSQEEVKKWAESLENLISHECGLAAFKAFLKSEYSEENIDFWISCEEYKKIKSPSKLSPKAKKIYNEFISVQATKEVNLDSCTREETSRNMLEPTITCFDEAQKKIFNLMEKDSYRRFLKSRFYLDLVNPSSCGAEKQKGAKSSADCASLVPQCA
# MrgX1 ag = human MrgX1 receptor agonism, primary screen | MrgX1-HEK293 cells, Fluo-4 calcium fluorescence, agonist mode; active compounds read high | hit rate 0.44% among 310,000 | Q96LB2 | B-score at 10 µM | AID 588627;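 active = calcium response B-score plate-corrected fluorescence ratio at least 3 library SD, with starting fluorescence B-score inside 5 SD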
#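 Test system: HEK293 cells stably expressing human MrgX1 receptor; amount: 15,000 cells per well; doses: compound delivered in addition one of three; times: overnight plating before 1 h dye loading; detection: Fluo-4 NW calcium-flux fluorescence, kinetic read; read-out basis: B-scored fluorescence response ratio; controls: positive and negative controls per plate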
# MrgX1 allo act = allosterically activates human MrgX1 receptor signaling; B-score at 10 µM; MrgX1-HEK293, Fluo-4 calcium flux, FDSS; active compounds read high; hit rate 0.63% among 310,000; Q96LB2; AID 588675;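 active = plate-corrected calcium response at least 3 library SD above typical, normal starting fluorescence, not activating the receptor alone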;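 also: compound read alongside a low EC10 to EC30 dose of BAM8-22 agonist; peak minus trough fluorescence over baseline measured at the second addition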
# MrgX1 antag conf = reconfirmed antagonist of human MrgX1 receptor signaling | MrgX1-HEK293, BAM8-22 calcium flux, Fluo-4; active compounds read low | remaining BAM8-22 calcium response % of control (active compounds read low), % at 10 µM | shares compounds with MrgX1 antag | hit rate 19% among 2,300 | AID 602420;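 active = remaining agonist calcium response no higher than 100% minus 3 SD of agonist-only control wells, with starting fluorescence near control levels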;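 also: agonist BAM8-22 given at a near maximal EC90 to ECmax level; peak minus minimum fluorescence divided by baseline after agonist addition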
# HEK293 Ca flux = counter-screen for MrgX1 antagonists: effect in parental HEK293 cells. shares compounds with MrgX1 antag. fluorescence ratio F(max-min)/F0 at 10 µM. Fluo-4 calcium fluorescence, FDSS. hit rate 2% among 4,000. AID 624111;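 active = duplicate-averaged calcium fluorescence ratio at least three times the standard deviation of buffer wells, a nonspecific response in parental cells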
# HEK293 Ca counter = counter-screen for MrgX1 allosteric activators: effect in parental HEK293 cells; shares compounds with MrgX1 antag; parental HEK293 calcium flux, Fluo-4 fluorescence ratio; active compounds read high; fluorescence ratio F(max-min)/F0 at 10 µM; hit rate 0.4% among 4,000; AID 624114;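 active = calcium fluorescence ratio, averaged over duplicates, at least 3 SD of the buffer-well ratio, meaning a nonspecific response in receptor-free cells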;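 also: untransfected parental HEK293 lacking MrgX1 used as counterscreen for MrgX1 allosteric activators; fluorescence change taken during the second addition on a kinetic imager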
# HEK293 Ca cntr2 = activity in parental HEK293 cells lacking MrgX1 receptor; fluorescence ratio F(max-min)/F0 at 10 µM; shares compounds with MrgX1 antag; Fluo-4 calcium fluorescence (FDSS); active compounds read high; AID 624115; hit rate 8.7% among 4,000;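 active = calcium fluorescence ratio at least three times the spread of buffer wells, meaning a non-specific response in parental cells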
# The depositor's hits bear a star; i = inactive; . = no result shown.
SMILES,RGS4 act,MrgX1 antag,RGS4 inh,MrgX1 ag,MrgX1 allo act,MrgX1 antag conf,HEK293 Ca flux,HEK293 Ca counter,HEK293 Ca cntr2
Cc1ccc(S(=O)(=O)NC(=O)COc2ccc(Cl)cc2Cl)cc1,i,i,i,i,i,.,.,.,.
COc1ccccc1NC(=O)NCCN1CCCCC1,i,i,i,i,i,.,.,.,.
Cc1ccc(NC(=O)CCc2nnc3ccc(N4CCC5(CC4)OCCO5)nn23)cc1F,i,i,i,i,i,.,.,.,.
COc1cccc(-c2nc(NC3CCCC3)c3ccccc3n2)c1O,i,-5.07*,i,i,i,74.0%*,i,i,i
COc1cc(C2NCCc3c2[nH]c2ccccc32)ccc1OC(C)C (stereo not given),i,i,i,i,i,.,.,.,.
Cn1c(CNc2ccccc2)nc2ccccc21,i,-6.93*,i,i,i,84.9%*,i,i,i
CC(=O)N/C(=C\c1ccccc1)C(=O)OCC(=O)N(CC(C)C)c1c(N)n(Cc2ccccc2)c(=O)[nH]c1=O,i,i,i,i,i,.,.,.,.
Cc1cccn2c(=O)c(C=O)c(Cl)nc12,i,i,i,i,i,.,.,.,.
O=C(N/N=C/C1CC2CCC1C2)c1c[nH]c2ccccc12 (stereo not given),i,i,i,i,i,.,.,.,.
CCN(CC)CCOc1ccc2c(c1)C(=NO)c1cc(OCCN(CC)CC)ccc1-2,i,i,i,i,i,.,.,.,.
COCCNC(=O)C1CC2Cn3c(nc4cc5ccccc5cc43)C2N1C (stereo not given),i,-5.26*,i,i,i,i,i,i,i
Cn1c(=O)[nH]c(=O)c2c1nc(SCC(=O)O)n2CCCc1ccccc1,i,-6.86*,i,i,i,83.8%*,i,i,i
COc1ccc(OCC(=O)NCCCN2CCOCC2)cc1,i,i,i,i,i,.,.,.,.
Cc1cc(C(=O)NC(C)c2ccc3c(c2)OCO3)cs1 (stereo not given),i,-4.64*,i,i,i,i,i,i,i
CCOc1ccc(CN2CCC(C(=O)N3CCN(c4ccccc4F)CC3)CC2)cc1OC,i,i,i,i,i,.,.,.,.
CC(=O)Nc1ccc(S(=O)(=O)N(C)CC(=O)OCC(=O)Nc2cccnc2Cl)cc1,i,i,i,i,i,.,.,.,.
CCOC(=O)c1ccccc1NC(=O)CN1C(=O)NC(C)(CCc2ccccc2)C1=O (stereo not given),i,i,i,i,i,.,.,.,.
Cc1cc2c3nonc3ccc2n1-c1ccccc1,i,-5.19*,i,i,i,83.6%*,i,i,i
CC(C)(Oc1ccc(Cl)cc1)C(=O)NCC(c1ccco1)N1CCCCC1 (stereo not given),i,-4.84*,i,i,i,i,i,i,i
COC(=O)c1ccc(NC(=O)C2C3C=CC(O3)C2C(=O)O)cc1 (stereo not given),i,-8.7*,i,i,i,i,i,i,i
Cc1ccc(-c2csc(N(CC3CCCO3)C(=O)c3ccco3)n2)cc1 (stereo not given),i,-4.7*,i,i,i,i,i,i,i
